Four molecules from the M2OR odorant receptor database can be followed below.

Common to all, as to conditions: stereoisomer not certain
One assay concerns the target T1, OR1G1 (Homo sapiens) (UniProt P47890).
T1 sequence (whole entry): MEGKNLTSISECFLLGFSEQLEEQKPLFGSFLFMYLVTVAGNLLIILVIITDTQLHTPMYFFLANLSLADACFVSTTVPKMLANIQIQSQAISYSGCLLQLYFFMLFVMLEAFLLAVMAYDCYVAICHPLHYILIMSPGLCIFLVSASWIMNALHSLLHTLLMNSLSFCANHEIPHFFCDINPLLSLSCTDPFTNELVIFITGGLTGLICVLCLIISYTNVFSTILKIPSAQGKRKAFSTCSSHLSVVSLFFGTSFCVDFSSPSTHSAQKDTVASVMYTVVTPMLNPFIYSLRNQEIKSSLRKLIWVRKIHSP
Put shortly: (§1)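 Assay methods differ from source to source, frequently being transient luciferase assays in mammalian cell lines. For each receptor–molecule pair, the label responsive (active) applies when the original authors judged the measured signal statistically different from baseline, and non-responsive (inactive) applies otherwise.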

Another assay addresses T2, OR1F12P (Homo sapiens) (UniProt Q8NHA8).
T2 sequence (whole entry): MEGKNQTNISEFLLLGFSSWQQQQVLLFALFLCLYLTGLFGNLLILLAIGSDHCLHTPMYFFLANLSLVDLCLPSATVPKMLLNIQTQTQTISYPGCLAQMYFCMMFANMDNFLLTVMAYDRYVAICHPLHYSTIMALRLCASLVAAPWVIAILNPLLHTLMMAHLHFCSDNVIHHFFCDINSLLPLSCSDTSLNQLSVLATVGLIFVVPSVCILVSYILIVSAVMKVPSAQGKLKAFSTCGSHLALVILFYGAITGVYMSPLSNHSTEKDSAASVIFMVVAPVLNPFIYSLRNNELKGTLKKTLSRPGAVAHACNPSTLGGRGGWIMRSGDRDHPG
Put shortly:
as §1

The target of a further assay is T3, OR1I1 (Homo sapiens) (UniProt O60431).
T3 sequence (whole entry): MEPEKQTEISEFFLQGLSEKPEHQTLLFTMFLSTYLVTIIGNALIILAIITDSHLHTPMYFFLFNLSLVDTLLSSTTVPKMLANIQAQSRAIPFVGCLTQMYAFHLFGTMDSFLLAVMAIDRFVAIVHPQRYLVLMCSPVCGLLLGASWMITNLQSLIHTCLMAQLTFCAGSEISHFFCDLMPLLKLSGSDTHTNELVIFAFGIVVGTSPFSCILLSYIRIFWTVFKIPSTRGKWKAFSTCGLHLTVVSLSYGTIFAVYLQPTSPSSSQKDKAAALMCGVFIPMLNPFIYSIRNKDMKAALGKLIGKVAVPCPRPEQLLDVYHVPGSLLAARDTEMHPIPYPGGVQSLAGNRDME
Summed up:
as §1

Another assay concerns the target T4, OR1J1 (Homo sapiens) (UniProt Q8NGS3).
T4 sequence (whole entry): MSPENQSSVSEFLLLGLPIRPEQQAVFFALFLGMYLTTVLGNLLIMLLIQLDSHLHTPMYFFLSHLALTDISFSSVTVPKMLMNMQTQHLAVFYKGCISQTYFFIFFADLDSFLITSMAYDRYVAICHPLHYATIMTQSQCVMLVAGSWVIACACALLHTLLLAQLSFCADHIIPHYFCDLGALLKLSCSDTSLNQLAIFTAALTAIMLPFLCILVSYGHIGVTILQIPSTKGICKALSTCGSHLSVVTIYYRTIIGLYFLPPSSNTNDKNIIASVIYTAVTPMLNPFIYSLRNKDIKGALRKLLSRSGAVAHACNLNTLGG
Put shortly:
as §1

The next assay deals with T5, OR1J2 (Homo sapiens) (UniProt Q8NGS2).
T5 sequence (whole entry): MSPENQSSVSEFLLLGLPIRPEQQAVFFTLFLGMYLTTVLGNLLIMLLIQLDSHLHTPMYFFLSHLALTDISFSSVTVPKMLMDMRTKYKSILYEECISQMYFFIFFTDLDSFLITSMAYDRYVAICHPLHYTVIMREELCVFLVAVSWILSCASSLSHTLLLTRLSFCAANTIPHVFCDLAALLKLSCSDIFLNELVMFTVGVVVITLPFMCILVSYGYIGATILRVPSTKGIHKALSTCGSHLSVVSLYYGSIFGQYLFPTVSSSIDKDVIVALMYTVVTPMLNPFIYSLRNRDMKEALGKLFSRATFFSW
Put shortly: as §1

The target of the next assay is T6, OR1J4 (Homo sapiens) (UniProt Q8NGS1).
T6 sequence (whole entry): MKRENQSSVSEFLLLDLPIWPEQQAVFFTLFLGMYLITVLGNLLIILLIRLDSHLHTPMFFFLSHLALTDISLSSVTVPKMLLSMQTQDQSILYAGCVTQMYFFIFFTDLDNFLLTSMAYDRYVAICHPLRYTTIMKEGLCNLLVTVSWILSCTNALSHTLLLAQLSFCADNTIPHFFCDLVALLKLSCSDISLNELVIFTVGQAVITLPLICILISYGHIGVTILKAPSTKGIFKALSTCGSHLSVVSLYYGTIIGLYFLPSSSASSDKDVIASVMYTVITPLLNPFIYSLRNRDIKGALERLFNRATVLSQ
Summed up: as §1

The target of the next assay is T7, OR1K1 (Homo sapiens) (UniProt Q8NGR3).
T7 sequence (whole entry): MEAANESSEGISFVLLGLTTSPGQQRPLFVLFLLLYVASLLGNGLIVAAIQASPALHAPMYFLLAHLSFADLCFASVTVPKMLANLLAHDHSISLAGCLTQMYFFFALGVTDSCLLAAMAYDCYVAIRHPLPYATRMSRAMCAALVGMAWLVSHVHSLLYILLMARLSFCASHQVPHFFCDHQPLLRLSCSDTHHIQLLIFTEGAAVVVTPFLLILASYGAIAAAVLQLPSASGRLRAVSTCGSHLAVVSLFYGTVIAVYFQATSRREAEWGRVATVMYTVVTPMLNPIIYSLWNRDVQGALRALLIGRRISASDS
Put shortly:
as §1

For the next assay, the target named is T8, OR1L1 (Homo sapiens) (UniProt Q8NH94).
T8 sequence (whole entry): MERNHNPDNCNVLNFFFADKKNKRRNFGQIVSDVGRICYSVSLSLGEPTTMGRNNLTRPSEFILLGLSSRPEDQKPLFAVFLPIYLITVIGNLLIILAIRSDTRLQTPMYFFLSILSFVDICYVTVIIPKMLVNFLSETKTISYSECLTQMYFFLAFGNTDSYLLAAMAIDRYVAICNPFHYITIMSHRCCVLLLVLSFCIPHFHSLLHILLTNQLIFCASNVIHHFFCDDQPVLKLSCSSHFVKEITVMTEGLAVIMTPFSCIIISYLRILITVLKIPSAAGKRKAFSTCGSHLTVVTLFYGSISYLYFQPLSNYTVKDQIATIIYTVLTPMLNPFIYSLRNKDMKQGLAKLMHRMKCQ
Put shortly: as §1

Another assay addresses T9, OR1L3 (Homo sapiens) (UniProt Q8NH93).
T9 sequence (whole entry): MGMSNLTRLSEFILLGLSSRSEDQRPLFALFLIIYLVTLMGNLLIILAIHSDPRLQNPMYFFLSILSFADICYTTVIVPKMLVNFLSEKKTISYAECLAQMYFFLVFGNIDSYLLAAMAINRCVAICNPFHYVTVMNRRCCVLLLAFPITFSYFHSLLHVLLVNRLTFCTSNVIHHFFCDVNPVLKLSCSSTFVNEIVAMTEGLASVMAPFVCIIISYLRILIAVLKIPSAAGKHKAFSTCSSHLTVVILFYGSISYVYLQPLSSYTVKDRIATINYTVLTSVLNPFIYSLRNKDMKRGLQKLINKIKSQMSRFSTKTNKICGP
Summed up:
as §1

For the next assay, the target named is T10, OR1L4 (Homo sapiens) (UniProt Q8NGR5).
T10 sequence (whole entry): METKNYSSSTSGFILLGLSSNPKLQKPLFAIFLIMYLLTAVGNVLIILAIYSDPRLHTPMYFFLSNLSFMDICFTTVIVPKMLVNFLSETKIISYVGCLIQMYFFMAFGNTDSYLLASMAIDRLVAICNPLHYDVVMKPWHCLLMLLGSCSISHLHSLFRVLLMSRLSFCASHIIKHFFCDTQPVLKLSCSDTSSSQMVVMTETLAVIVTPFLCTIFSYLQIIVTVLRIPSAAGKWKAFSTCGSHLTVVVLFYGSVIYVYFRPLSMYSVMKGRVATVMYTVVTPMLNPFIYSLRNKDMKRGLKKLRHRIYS
Summed up:
as §1

A further assay addresses T11, OR1L6 (Homo sapiens) (UniProt Q8NGR2).
T11 sequence (whole entry): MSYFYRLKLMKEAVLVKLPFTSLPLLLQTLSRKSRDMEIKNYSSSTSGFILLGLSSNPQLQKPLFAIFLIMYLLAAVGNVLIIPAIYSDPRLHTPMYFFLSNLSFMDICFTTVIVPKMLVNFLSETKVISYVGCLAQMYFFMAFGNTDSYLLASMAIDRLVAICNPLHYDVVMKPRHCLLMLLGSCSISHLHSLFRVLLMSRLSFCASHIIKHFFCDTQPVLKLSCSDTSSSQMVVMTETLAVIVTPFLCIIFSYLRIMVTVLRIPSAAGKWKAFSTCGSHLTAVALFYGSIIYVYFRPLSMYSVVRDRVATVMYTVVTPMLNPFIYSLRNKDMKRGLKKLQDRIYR
Put shortly:
as §1

In a further assay the target is T12, OR1L8 (Homo sapiens) (UniProt Q8NGR8).
T12 sequence (whole entry): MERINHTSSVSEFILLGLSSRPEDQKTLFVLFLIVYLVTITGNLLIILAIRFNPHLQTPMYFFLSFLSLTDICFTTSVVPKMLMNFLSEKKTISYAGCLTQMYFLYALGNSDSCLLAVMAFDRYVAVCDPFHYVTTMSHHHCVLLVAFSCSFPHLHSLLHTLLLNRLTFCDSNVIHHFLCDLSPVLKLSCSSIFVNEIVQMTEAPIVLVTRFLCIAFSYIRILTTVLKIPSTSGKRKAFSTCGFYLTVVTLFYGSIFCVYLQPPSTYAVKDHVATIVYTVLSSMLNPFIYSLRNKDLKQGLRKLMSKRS
Summed up:
as §1

The target in the next assay is T13, OR1M1 (Homo sapiens) (UniProt Q8NGA1).
T13 sequence (whole entry): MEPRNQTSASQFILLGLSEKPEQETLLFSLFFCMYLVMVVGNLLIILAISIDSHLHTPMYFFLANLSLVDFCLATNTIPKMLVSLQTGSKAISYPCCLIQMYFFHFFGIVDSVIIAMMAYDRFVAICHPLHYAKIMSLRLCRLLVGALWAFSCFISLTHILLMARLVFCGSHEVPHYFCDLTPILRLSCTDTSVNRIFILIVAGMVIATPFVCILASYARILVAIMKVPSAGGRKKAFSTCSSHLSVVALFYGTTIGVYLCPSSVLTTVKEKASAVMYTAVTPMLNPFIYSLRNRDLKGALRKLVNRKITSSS
Summed up:
as §1

Another assay concerns the target T14, OR1N1 (Homo sapiens) (UniProt Q8NGS0).
T14 sequence (whole entry): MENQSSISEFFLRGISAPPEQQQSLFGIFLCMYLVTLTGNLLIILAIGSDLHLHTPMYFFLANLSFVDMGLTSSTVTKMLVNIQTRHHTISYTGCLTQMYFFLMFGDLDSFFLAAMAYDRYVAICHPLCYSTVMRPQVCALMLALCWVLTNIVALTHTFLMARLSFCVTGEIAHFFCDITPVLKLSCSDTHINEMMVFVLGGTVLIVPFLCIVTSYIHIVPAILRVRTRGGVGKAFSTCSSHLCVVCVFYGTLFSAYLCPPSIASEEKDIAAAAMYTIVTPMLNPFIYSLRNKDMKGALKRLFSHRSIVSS
Summed up:
as §1

Regarding `CCCCCCCC(=O)OCC`, in the assay with OR1G1 (Homo sapiens), the “odorant receptor agonist call” value is “active”.

With `CCCCC(S)C(C)CO` (configuration not stated), the “odorant receptor agonist call” value with OR1F12P (Homo sapiens), with OR1G1 (Homo sapiens), with OR1I1 (Homo sapiens), with OR1J1 (Homo sapiens), with OR1J2 (Homo sapiens) and with OR1K1 (Homo sapiens) was “inactive” throughout. Besides, the “odorant receptor agonist call” value with OR1L1 (Homo sapiens), in the assay with OR1L3 (Homo sapiens), with OR1L4 (Homo sapiens), with OR1L6 (Homo sapiens), with OR1L8 (Homo sapiens) and with OR1M1 (Homo sapiens) was “inactive” each time. Moreover, the “odorant receptor agonist call” value with OR1N1 (Homo sapiens) was “inactive”. Also, in the assay with OR1J4 (Homo sapiens), the “odorant receptor agonist call” value was “active”.

In the case of `CC1CCC(C(C)C)C(=O)C1` (configuration not stated), the “odorant receptor agonist call” value with OR1G1 (Homo sapiens) was “inactive”.

In the case of `COc1nccnc1CC(C)C`, the “odorant receptor agonist call” value with OR1G1 (Homo sapiens) is “inactive”.
